The source made the active and inactive calls.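 The calls were made as follows, unless noted: active = visually confirmed hit in the image check and inhibition above 20%; inconclusive = visually confirmed hit but inhibition not above 20%; inactive = no visual hit in the image check.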

In general, inhibition refers to the relative decrease from the control value, in per cent.

Experiment [1] in a line: inhibitors of TNFa-induced NFkB p65 translocation, primary screen, imaging, HUVEC, MLSMR starter and 10KST1 sets (AID 438;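 active = inhibition above 20% together with a positive visual image hit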;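 also: compound added about 3h40 before a 20 min TNFalpha stimulation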;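 as to inhibition: signal is the nuclear over cytoplasmic p65 intensity ratio per well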). Conditions: HUVEC TNFa-induced p65 nuclear translocation; cell count: measured here: nuclei count (cytotoxicity indicator), at 2.08 µM unless noted; inhibition: at 2 µM, stronger effect = higher value unless noted.
A short description of experiment [2]: endothelial E-selectin expression blockers – imaging, HUVEC, immunofluorescence, MLSMR starter and 10KST1 sets, primary screen (AID 487).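 As to inhibition: signal is fraction of cell area covered by stained E-selectin grains.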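 As to nuclei count: 100% = median nuclei count of all wells on the same plate.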 As to conditions: HUVEC TNFalpha-induced E-selectin immunofluorescence imaging, at 2 µM; inhibition: stronger effect = higher value; nuclei count: measured here: cell number, toxicity.
The nature of experiment [3]: Primary imaging screen for DUSP6 inhibitors that restore phospho-Erk in transfected HeLa cells, chemical complementation (AID 609;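 active = compounds giving at least 50% inhibition in the cell-based MKP-3 phosphatase rescue imaging test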;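 as to inhibition: phospho-Erk level distribution per well compared with pooled transfected vehicle control wells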). As to conditions: HeLa MKP-3 transfected, phospho-Erk imaging KS statistic, at 10 µM.
Experiment [4] addresses Dual specificity protein phosphatase 6 (Homo sapiens) (UniProt Q16828). The experiment is described as above. Conditions: HeLa MKP-3 transfected, phospho-Erk imaging KS statistic, at 10 µM, stronger effect = higher value.
In experiment [5] the target is Voltage-gated potassium channel subunit beta-2 (Rattus norvegicus) (UniProt P62483). Put plainly: inhibitors of rat Kvbeta2 reductase activity – biochemical, NADPH fluorescence, primary screen (AID 622;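 active = fluorescence slope higher than the sample average by over 3 SD, cut at about -0.22 in these data, passing the limit was not always enough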;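 also: slope of raw intensity against log time taken from 70 to 1610 s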). As to conditions: recombinant KvBeta, 4-cyanobenzaldehyde reduction, at 10 µM, stronger effect = higher value.
For experiment [6] the target is unchanged. Put plainly: enhancers of rat Kvbeta2 NADPH turnover – biochemical, NADPH fluorescence, primary screen (AID 623;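 active = NADPH fluorescence slope more negative than the mean of all samples by about 3 SD, 99.7% confidence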;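 also: fluorescence intensity change per second fitted from 20 to 320 s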). Conditions: Recombinant KvBeta, NADPH fluorescence decrease slope, 10 min; at 10 µM; stronger effect = lower value.
The target in experiment [7] is Alpha-2C adrenergic receptor (Homo sapiens) (UniProt P18825). In words: compounds altering alpha2C-coupled GIRK flux – cell-based, HEK293 alpha2C/GIRK1/2, thallium flux, primary screen (AID 624;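 active = fluorescence slope after compound addition differing from the mean of all screened samples at 99.7% confidence, in either direction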;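 also: slope of fluorescence ratio to pre-addition baseline per second over 15 to 24 s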). Conditions: thallium flux BTC fluorescence, at 10 µM, actives lie on both sides.
A short description of experiment [8]: inhibitors of larval lipid processing in zebrafish, primary screen, whole organism, PED6 fluorescence, gall bladder and intestine (AID 686;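 active = a full or partial loss of lipid-probe fluorescence in the fish gall bladder, intestine or both, judged by eye; inactive = no fluorescence loss, or compound toxic to the fish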;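 also: larvae 5 to 7 days old with five fish per well; signal comes from phospholipase A2 cleavage of quenched PED6 carried via bile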). As to conditions: Zebrafish larvae PED6 lipid processing, fluorescence scoring. The gist of the method: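 system = live zebrafish larvae aged 5-7 days, whole organism | probe or stimulus = ingested quenched lipid PED6 at 100 nM | doses = 20 µM single dose | timing = overnight exposure | detection = fluorescence microscopy with visual scoring of gall bladder and intestine | read-out = visual per-well fluorescence inhibition score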

Experiment [9] is described as follows: loss of swimming-algae plug formation – whole organism, Chlamydomonas reinhardtii, WT vs cilia-less mutant, absorbance, 96-well, primary screen (AID 463189;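 active = inhibition at or above 50% relative to wild type and mutant plate controls; inactive = inhibition below 50%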;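 also: 0% = wild type cc124 cells in DMSO and 100% = ciliumless bld1 mutant cells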). Conditions: Chlamydomonas reinhardtii gravitaxis, OD600 absorbance, 2 days; at 10 µM; stronger effect = higher value.
[10] abbreviates: measured here: cell density z-score.
Setting [11] is: measured here: nuclear c-Myc green intensity z-score.
Where [12] appears, read: measured here: nuclear pErk red intensity z-score, stronger effect = higher value.

Sequence of Alpha-2C adrenergic receptor (Homo sapiens) (P18825 whole entry, looked up): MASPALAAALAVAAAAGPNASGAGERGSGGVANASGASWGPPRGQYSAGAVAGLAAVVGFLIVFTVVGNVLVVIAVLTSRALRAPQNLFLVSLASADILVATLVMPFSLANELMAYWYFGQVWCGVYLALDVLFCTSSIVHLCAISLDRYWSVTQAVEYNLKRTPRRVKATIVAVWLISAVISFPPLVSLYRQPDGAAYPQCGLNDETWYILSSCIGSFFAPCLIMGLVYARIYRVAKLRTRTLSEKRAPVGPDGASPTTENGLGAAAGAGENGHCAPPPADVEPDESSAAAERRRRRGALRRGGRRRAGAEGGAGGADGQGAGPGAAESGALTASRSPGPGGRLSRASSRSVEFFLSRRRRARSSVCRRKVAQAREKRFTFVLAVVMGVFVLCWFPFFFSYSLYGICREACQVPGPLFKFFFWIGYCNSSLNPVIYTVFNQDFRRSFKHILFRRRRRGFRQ
Sequence of Dual specificity protein phosphatase 6 (Homo sapiens) (Q16828 whole entry, looked up): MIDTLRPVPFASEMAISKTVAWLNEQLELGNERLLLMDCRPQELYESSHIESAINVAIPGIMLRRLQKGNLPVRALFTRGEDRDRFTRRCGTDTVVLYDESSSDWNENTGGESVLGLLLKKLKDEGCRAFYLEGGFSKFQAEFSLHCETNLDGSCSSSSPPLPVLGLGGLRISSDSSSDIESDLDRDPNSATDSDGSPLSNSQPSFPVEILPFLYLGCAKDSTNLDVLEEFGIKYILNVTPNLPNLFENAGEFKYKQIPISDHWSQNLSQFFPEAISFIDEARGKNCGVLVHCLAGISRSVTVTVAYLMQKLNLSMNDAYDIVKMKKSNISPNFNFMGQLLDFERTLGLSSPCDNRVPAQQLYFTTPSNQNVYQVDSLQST
Sequence of Voltage-gated potassium channel subunit beta-2 (Rattus norvegicus) (P62483 whole entry, looked up): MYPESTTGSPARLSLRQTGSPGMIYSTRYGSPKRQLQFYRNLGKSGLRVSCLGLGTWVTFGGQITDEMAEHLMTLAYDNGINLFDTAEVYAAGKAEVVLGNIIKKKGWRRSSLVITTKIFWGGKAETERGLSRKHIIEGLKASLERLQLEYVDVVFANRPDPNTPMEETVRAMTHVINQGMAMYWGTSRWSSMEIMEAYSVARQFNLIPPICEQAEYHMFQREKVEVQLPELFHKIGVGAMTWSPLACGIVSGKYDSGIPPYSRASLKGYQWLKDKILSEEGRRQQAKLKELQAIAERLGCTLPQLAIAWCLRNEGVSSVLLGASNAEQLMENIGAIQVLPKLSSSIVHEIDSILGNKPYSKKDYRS

In experiment [1], `CCCCn1c(O)c(C=NCCN2CCCCC2)c(=O)[nH]c1=O` displayed a cell count of 430. Besides, the inhibition in experiment [1] was 0.6% (inactive); in experiment [2], 17.7% (inactive); in experiment [4], -4.7% (inactive); in experiment [9], 3.56% (inactive). The nuclei count in [2] amounted to 87.8%. For the same compound, the values for the z-score in experiment [3] (setting [10]), in [3] (setting [11]) and in experiment [3] (setting [12]) were 0.907, -2.11 and -0.0585, respectively. The fluorescence slope in experiment [5] is -0.489 (inactive). Moreover, in experiment [6], the NADPH fluorescence slope is 9.8e-06 (inactive). For the same compound, the slope in experiment [7] was 0.00621 (inactive). The compound was classed as inactive in experiment [8].

As for `CCCCc1nc2ccccc2c(=O)n1-c1ccccc1O`, the cell count in [1] came to 619. Further, the inhibition in experiment [1] is -3.2% (inactive); in experiment [2] it was -6.5% (inactive); in experiment [4] it was -4.78% (inactive); in experiment [9], 2.52% (inactive). The compound further displayed a nuclei count in experiment [2] of 178%. Moreover, the z-score was -0.399 in experiment [3] (setting [10]), 0.344 in experiment [3] (setting [11]) and 1.46 in [3] (setting [12]). The fluorescence slope in experiment [5] was -0.36 (inactive). Further, in experiment [6], the NADPH fluorescence slope was 5.8e-06 (inactive). The slope in experiment [7] was 0.00524 (inactive). Moreover, the compound was classed as inactive in [8].

In the case of `C=CCC1(CN2CCCCCC2=O)C(=O)NC(=O)NC1=O`, the cell count in experiment [1] came out at 656. Besides, the inhibition in experiment [1] was 4% (inactive); in [2], -118% (inactive); in experiment [4], 11.3% (inactive); in experiment [9], -7.71% (inactive). This compound returned a nuclei count in experiment [2] of 148%. Further, the figures for the z-score in experiment [3] (setting [10]), in experiment [3] (setting [11]) and in experiment [3] (setting [12]) were -0.0973, 0.0168 and -1.06, respectively. Also, the fluorescence slope in experiment [5] is -0.517 (inactive). Also, the NADPH fluorescence slope in experiment [6] was -6.8e-05 (inactive). Further, the slope in [7] is 0.00505 (inactive). Besides, the call in [8] was inactive.

In experiment [1], `CCCCSP1(=S)NCCCO1` (configuration not stated) had a cell count of 490. Also, the inhibition was -12.8% (inactive) in experiment [1], -2.8% (inactive) in [2], 9.39% (inactive) in [4] and 18.8% (inactive) in experiment [9]. The nuclei count in [2] stood at 116%. The results for the z-score in experiment [3] (setting [10]), in [3] (setting [11]) and in [3] (setting [12]) were 0.851, -1.48 and -1.55, respectively. In [5], the fluorescence slope is -0.465 (inactive). The NADPH fluorescence slope in experiment [6] is -0.000374 (inactive). Besides, in experiment [7], the slope was 0.00445 (inactive). Moreover, in [8], the compound was called inactive.

Turning to `CCN(CC)CCN=Cc1c(O)n(CCc2ccccc2)c(=O)[nH]c1=O`, the cell count in experiment [1] worked out at 479. Also, the inhibition in [1] is 7.8% (inactive); in experiment [2], -1.8% (inactive); in experiment [4] it was 28% (inactive); in experiment [9], -6.45% (inactive). In [2], this compound returned a nuclei count of 88.8%. Further, the values for the z-score in experiment [3] (setting [10]), in experiment [3] (setting [11]) and in experiment [3] (setting [12]) were 0.714, -0.47 and -1.29, respectively. For the same compound, the fluorescence slope in experiment [5] is -0.368 (inactive). In addition, in experiment [6], the NADPH fluorescence slope is 9.5e-06 (inactive). In experiment [7], the slope is 0.00625 (inactive). In addition, in [8], the call was inactive.

In experiment [1], `CC(=O)C1(c2ccccc2)CCNCC1` displayed a cell count of 472. Moreover, the inhibition was 0.5% (inactive) in experiment [1], -152% (inactive) in experiment [2], 7.93% (inactive) in experiment [4] and 14.1% (inactive) in [9]. In [2], this compound came in with a nuclei count of 138%. Moreover, the z-score in experiment [3] (setting [10]) was -0.428; in experiment [3] (setting [11]) it was 0.195; in experiment [3] (setting [12]) it was 0.843. Also, the fluorescence slope in experiment [5] is -0.522 (inactive). For the same compound, in experiment [6], the NADPH fluorescence slope is -4.6e-05 (inactive). For the same compound, the slope in experiment [7] was 0.00442 (inactive). Besides, the compound was called inactive in [8].

For `CC(=O)OC1(c2ccc(C)cc2)CN2CCC1c1ccccc12` (configuration not stated), the cell count in [1] turned out to be 554. For the same compound, the inhibition in [1] was -10% (inactive); in experiment [2], -198% (inactive); in experiment [4] it was 25.8% (inactive); in experiment [9], 18.7% (inactive). For the same compound, the nuclei count in experiment [2] was 145%. Further, the z-score in [3] (setting [10]) is 0.866; in experiment [3] (setting [11]), 0.595; in experiment [3] (setting [12]) it was 0.108. Moreover, the fluorescence slope in experiment [5] is -0.502 (inactive). Moreover, the NADPH fluorescence slope in experiment [6] was -6.1e-05 (inactive). For the same compound, the slope in experiment [7] is 0.00515 (inactive). The call in [8] was inactive.

`COCCOC(=O)C1=C(N)Oc2c(c(=O)oc3ccccc23)[C@@]12C(=O)Nc1ccccc12` had a cell count in [1] of 600. In addition, the inhibition in experiment [1] is -9.7% (inactive); in experiment [2] it was -14.5% (inactive); in experiment [4], -2.29% (inactive); in experiment [9], -16.3% (inactive). The nuclei count in experiment [2] is 105%. The figures for the z-score in [3] (setting [10]), in experiment [3] (setting [11]) and in experiment [3] (setting [12]) were 0.613, 0.851 and -1.5, respectively. Besides, the fluorescence slope in experiment [5] is -0.499 (inactive). The NADPH fluorescence slope in experiment [6] is 2.1e-05 (inactive). The slope in [7] is 0.00465 (inactive). Moreover, in experiment [8], the call was inactive.

For the compound `COC(=O)C(O)(c1c[nH]c2ccccc12)C(F)(F)F` (configuration not stated), in experiment [1], the cell count was found to be 466. The inhibition in [1] is -0.7% (inactive); in [2] it was -19.2% (inactive); in [4] it was -5.26% (inactive); in experiment [9], -11.1% (inactive). Moreover, the nuclei count in experiment [2] stood at 112%. Further, the z-score in experiment [3] (setting [10]) is 0.726; in experiment [3] (setting [11]) it was 0.429; in experiment [3] (setting [12]), -1.12. Moreover, the fluorescence slope in [5] is -0.373 (inactive). Further, the NADPH fluorescence slope in experiment [6] was 1.2e-05 (inactive). The slope in [7] is 0.00556 (inactive). For the same compound, in [8], the result was inactive.
